From ChEMBL document CHEMBL4609990, “Design and synthesis of cyanamides as potent and selective N-acylethanolamine acid amidase inhibitors” (Bioorg Med Chem, 2020)

Tests used:
[1] = molecular target: T1, N-acylethanolamine-hydrolyzing acid amidase (Homo sapiens, UniProt Q02083); test: Inhibition of activated human NAAA using fluorogenic PAMCA and N-4-methylcoumarin as substrate incubated for 90 mins by fluorescence based assay
T1 sequence (Q02083 whole entry): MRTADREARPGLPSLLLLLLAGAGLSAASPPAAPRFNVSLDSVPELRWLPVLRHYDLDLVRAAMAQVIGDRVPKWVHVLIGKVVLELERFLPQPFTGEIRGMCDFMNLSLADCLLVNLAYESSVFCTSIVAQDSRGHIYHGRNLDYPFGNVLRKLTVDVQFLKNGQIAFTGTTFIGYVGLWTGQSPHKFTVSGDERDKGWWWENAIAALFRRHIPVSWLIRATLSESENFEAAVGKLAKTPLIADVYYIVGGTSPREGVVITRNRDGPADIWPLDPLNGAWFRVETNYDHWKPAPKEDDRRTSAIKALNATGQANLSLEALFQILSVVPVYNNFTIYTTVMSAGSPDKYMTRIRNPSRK
Procedure, shortened: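 Purified activated hNAAA (final 0.25 µg/mL) in 100 mM citrate-phosphate pH 4.5, 3 mM DTT, 0.1% Triton X-100, 0.05% BSA, 150 mM NaCl; compound in DMSO preincubated 90 min at room temperature. PAMCA added (final 5 µM), reaction at 37 °C for 90 min, fluorescence ex 360/em 460 nm read every 10 min. RFU converted to AMC via AMC standard curve. IC50 from eight concentrations, triplicate.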

[2] = molecular target: T2, N-acylethanolamine-hydrolyzing acid amidase (Homo sapiens) (UniProt Q02083); test: Irreversible inhibition of activated human NAAA assessed as ratio of Kinact/Ki using fluorogenic PAMCA and N-4-methylcoumarin as substrate
T2 sequence (whole entry): T1 sequence (Q02083 whole entry)

[3] = Half life in human liver microsomes at 1 uM in presence of NADPH by LC-MS/MS
[4] = Half life in rat liver microsomes at 1 uM in presence of NADPH by LC-MS/MS
[5] = molecular target: T3, Fatty-acid amide hydrolase 1 (Homo sapiens) (UniProt O00519); test: Inhibition of recombinant human FAAH expressed in Escherichia coli at 1 uM using fluorogenic AAMCA as substrate by fluorimetric assay relative to control
T3 sequence (whole entry): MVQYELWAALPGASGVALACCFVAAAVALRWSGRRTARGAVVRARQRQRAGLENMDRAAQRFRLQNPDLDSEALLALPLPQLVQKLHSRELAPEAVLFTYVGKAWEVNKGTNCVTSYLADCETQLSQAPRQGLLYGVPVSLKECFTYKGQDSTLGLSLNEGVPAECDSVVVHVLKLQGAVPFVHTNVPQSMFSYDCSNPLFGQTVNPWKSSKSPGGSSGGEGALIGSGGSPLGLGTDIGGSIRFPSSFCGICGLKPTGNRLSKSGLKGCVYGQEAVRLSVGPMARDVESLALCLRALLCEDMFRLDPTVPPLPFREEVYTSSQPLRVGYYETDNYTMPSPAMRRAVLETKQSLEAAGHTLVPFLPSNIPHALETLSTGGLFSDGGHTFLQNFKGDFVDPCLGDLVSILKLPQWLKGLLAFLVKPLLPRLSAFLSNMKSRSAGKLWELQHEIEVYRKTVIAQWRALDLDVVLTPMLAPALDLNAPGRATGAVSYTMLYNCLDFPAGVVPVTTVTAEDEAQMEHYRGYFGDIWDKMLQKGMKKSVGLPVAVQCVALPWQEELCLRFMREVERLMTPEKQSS
Procedure, shortened: (§1)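 Human recombinant FAAH expressed in E. coli and purified; fluorometric assay with arachidonoyl 7-amino-4-methylcoumarin amide (AAMCA) as substrate; IC50 by curve fitting, or percent inhibition at 1 µM.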

[6] = molecular target: T4, Monoglyceride lipase (Homo sapiens) (UniProt Q99685); test: Inhibition of recombinant human hexaHis-tagged MGL expressed in Escherichia coli BL21 (DE3) at 1 uM using fluorogenic AHMMCE as substrate preincubated for 1 hr followed by substrate addition by fluorimetric assay relative to control
T4 sequence (whole entry): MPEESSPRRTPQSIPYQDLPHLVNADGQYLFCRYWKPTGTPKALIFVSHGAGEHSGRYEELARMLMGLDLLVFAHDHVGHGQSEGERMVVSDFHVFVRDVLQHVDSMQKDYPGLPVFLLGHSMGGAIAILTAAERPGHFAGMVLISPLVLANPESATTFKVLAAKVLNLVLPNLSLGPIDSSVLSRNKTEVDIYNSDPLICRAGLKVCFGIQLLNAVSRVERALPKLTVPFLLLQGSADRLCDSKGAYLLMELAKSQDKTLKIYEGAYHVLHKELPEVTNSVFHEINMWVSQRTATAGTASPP
Procedure, shortened: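 Human recombinant MGL expressed in E. coli and purified; fluorometric assay using arachidonoyl 7-hydroxy-6-methoxy-4-methylcoumarin ester (AHMMCE) as substrate; IC50 by curve fitting, or percent inhibition at 1 µM.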

[7] = Half life in human plasma by HPLC analysis
[8] = species on record: Homo sapiens; test: Selectivity index, ratio of IC50 for recombinant human FAAH expressed in Escherichia coli using fluorogenic AAMCA as substrate by fluorimetric assay to IC50 human NAAA using fluorogenic PAMCA and N-4-methylcoumarin as substrate incubated for 90 mins by fluorescence based assay
[9] = species on record: Homo sapiens; test: Selectivity index, ratio of IC50 for human hexaHis-tagged MGL expressed in Escherichia coli BL21 (DE3) using fluorogenic AHMMCE as substrate preincubated for 1 hr followed by substrate addition by fluorimetric assay to IC50 human NAAA using fluorogenic PAMCA and N-4-methylcoumarin as substrate incubated for 90 mins by fluorescence based assay
[10] = species on record: Homo sapiens; test: Selectivity index, ratio of IC50 for human Cathepsin K using […] as substrate preincubated with enzyme for 90 mins followed by substrate addition by fluorimetry analysis to IC50 human NAAA using fluorogenic PAMCA and N-4-methylcoumarin as substrate incubated for 90 mins by fluorescence based assay
[11] = species on record: Homo sapiens; test: Selectivity index, ratio of IC50 for full length human ABHD6 using AHMMCE as substrate preincubated for 1 hr followed by substrate addition by fluorimetric assay to IC50 human NAAA using fluorogenic PAMCA and N-4-methylcoumarin as substrate incubated for 90 mins by fluorescence based assay
[12] = Half life in artificial gastric fluid by HPLC analysis; assay type: physicochemical
Procedure, shortened: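 Compound at 200 μM incubated in artificial gastric juice; reaction quenched with acetonitrile and samples analysed by HPLC to estimate half-life (min).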

[13] = molecular target: T5, Fatty-acid amide hydrolase 1 (Homo sapiens, UniProt O00519); test: Inhibition of recombinant human FAAH expressed in Escherichia coli using fluorogenic AAMCA as substrate by fluorimetric assay; procedure, shortened: as §1
T5 sequence (O00519 whole entry): T3 sequence (whole entry)

SMILES: N#CN1CC(OCc2ccc(-c3ccccc3)cc2)C1
- IC50 [1]: 2.8 nM
- Ratio [2]: 3.03 ×10⁶ /M/s

SMILES: N#CN1CC(OCc2ccc(Oc3ccccc3)cc2)C1
- IC50 [1]: 1.1 nM
- Ratio [2]: 1.33 ×10⁶ /M/s

SMILES: N#CN1CC(Oc2ccc(-c3ccccc3)cc2)C1
- IC50 [1]: 29 nM

SMILES: COc1ccc(-c2ccc3c(c2)CN(C2CN(C#N)C2)C3)cc1F
- IC50 [1]: 1.6 nM
- half-life at 1 µM ([3]; microsomes): 14.7 min
- half-life at 1 µM ([4]; microsomes): 4.4 min

SMILES: N#CN1CC(OCc2ccc(-c3ccc4c(c3)OCCO4)cc2)(c2ccccc2)C1
- IC50 [1]: 6.1 nM
- inhibition [5]: 99%
- inhibition [6]: 13.5%

SMILES: COc1cccc(-c2ccc(C(=O)N3CCC34CN(C#N)C4)cc2)c1
- IC50 [1]: 6.5 nM
- inhibition [5]: 6%
- inhibition [6]: 4%
- half-life [7]: 458 min
- Ratio IC50 [8]: > 100
- Ratio IC50 [9]: > 100
- Ratio IC50 [10]: > 100
- Ratio IC50 [11]: > 100

SMILES: COc1ncccc1-c1ccc(COC2CN(C#N)C2)cc1
- IC50 [1]: 5.8 nM

SMILES: CN(Cc1ccc(-c2ccccc2)cc1)C1CN(C#N)C1
- IC50 [1]: 20.8 nM
- half-life at 1 µM ([3]; liver microsomes): 11.3 min

SMILES: COc1cccc(-c2ccc(COC3CN(C#N)C3)c(F)c2)c1
- IC50 [1]: 0.47 nM
- half-life [12]: 271 min

SMILES: N#CN1CC[C@H](OCc2ccc(-c3ccccc3)cc2)C1
- IC50 [1]: 315 nM

SMILES: N#CN1CC(COCc2ccc(-c3ccccc3)cc2)C1
- IC50 [1]: 3.4 nM
- Ratio [2]: 3.04 ×10⁶ /M/s

SMILES: COc1cccc(-c2ccc(S(=O)(=O)N3CCC34CN(C#N)C4)cc2)c1
- IC50 [1]: 2.8 nM
- IC50 [13]: 10.2 nM
- inhibition [6]: 14%
- half-life [7]: 180 min
- Ratio IC50 [9]: > 100
- Ratio IC50 [10]: > 100
- Ratio IC50 [11]: > 100

SMILES: COc1ccc(-c2ccc(COC3CN(C#N)C3)cc2)cc1
- IC50 [1]: 0.94 nM
- Ratio [2]: 3.25 ×10⁶ /M/s

SMILES: COc1cccc(-c2ccc(COC3CN(C#N)C3)cc2)c1OC
- IC50 [1]: 0.88 nM
- Ratio [2]: 8.4 ×10⁶ /M/s

SMILES: COc1cccc(-c2ccc(C(=O)NC3(C)CN(C#N)C3)cc2)c1
- IC50 [1]: 1.58 nM
- inhibition [5]: 23%
- inhibition [6]: 11%
- half-life [7]: 902 min

SMILES: COc1ccc(-c2ccc(COC3(c4cccnc4)CN(C#N)C3)c(F)c2)cc1F
- IC50 [1]: 4.6 nM
- IC50 [13]: 2 nM

SMILES: COc1cccc(-c2ccc(COC3(c4ccccc4)CN(C#N)C3)cc2)c1
- IC50 [1]: 9.1 nM
- IC50 [13]: 61 nM
- inhibition [6]: 19.5%
- half-life at 1 µM ([3]; microsomes): 15.3 min
- half-life at 1 µM ([4]; microsomes): 14.5 min

SMILES: N#CN1CC(OCc2ccc(-c3cccnc3)cc2)C1
- IC50 [1]: 12 nM

SMILES: COc1ccccc1-c1cc(Oc2ccccc2)ccc1COC1CN(C#N)C1
- IC50 [1]: 23.7 nM

SMILES: N#CN1CC[C@@H](OCc2ccc(-c3ccccc3)cc2)C1
- IC50 [1]: 26.4 nM

SMILES: N#CN1CC(OCc2ccc(Oc3ccccc3)cc2-c2ccccc2)C1
- IC50 [1]: 8.5 nM

SMILES: N#CN1CC(OCc2ccc(Oc3ccccc3)cc2Br)C1
- IC50 [1]: 1.03 nM

SMILES: N#CN1CC(OCc2ccc(-c3cccc(OCc4ccccc4)c3)cc2)C1
- IC50 [1]: 1.4 nM

SMILES: N#Cc1ccc(-c2cc(Oc3ccccc3)ccc2COC2CN(C#N)C2)cc1
- IC50 [1]: 2.5 nM

SMILES: COc1ccc(-c2cc(Oc3ccccc3)ccc2COC2CN(C#N)C2)cc1
- IC50 [1]: 5.7 nM

SMILES: N#CN1CC(OCc2ccc(-c3ccc(F)cc3)cc2)C1
- IC50 [1]: 0.68 nM
- Ratio [2]: 2.09 ×10⁶ /M/s

SMILES: COc1cccc(-c2ccc(C(OC3CN(C#N)C3)c3ccccc3)cc2)c1 (stereo unspecified)
- IC50 [1]: 11.6 nM

SMILES: N#Cc1ccccc1-c1cc(Oc2ccccc2)ccc1COC1CN(C#N)C1
- IC50 [1]: 6.6 nM

SMILES: Cc1ccc(-c2ccc(COC3CN(C#N)C3)cc2)cc1
- IC50 [1]: 0.46 nM
- Ratio [2]: 2.24 ×10⁶ /M/s

SMILES: COc1ccncc1-c1ccc(COC2CN(C#N)C2)cc1
- IC50 [1]: 40 nM

SMILES: Cn1nccc1-c1ccc(C(OC2CN(C#N)C2)c2ccccc2)cc1 (stereo unspecified)
- IC50 [1]: 74.7 nM

SMILES: N#CN1CC(OCc2ccc(-c3ccc4c(c3)OCO4)cc2)(c2ccccc2)C1
- IC50 [1]: 9.2 nM
- inhibition [5]: 99%
- inhibition [6]: 59%

SMILES: COc1cccc(-c2ccc(S(=O)(=O)NC3(C)CN(C#N)C3)cc2)c1
- IC50 [1]: 3.2 nM
- IC50 [13]: 17.8 nM
- inhibition [6]: 19%
- half-life [7]: 221 min
- Ratio IC50 [9]: > 100
- Ratio IC50 [10]: > 100
- Ratio IC50 [11]: > 100

SMILES: COc1ccc(-c2ccc(COC3(C4CC4)CN(C#N)C3)c(F)c2)cc1F
- IC50 [1]: 0.35 nM
- IC50 [13]: 1 nM
- half-life [7]: 127 min

SMILES: COc1cccc(OC)c1-c1ccc(COC2CN(C#N)C2)cc1
- IC50 [1]: 67.5 nM

SMILES: COc1cccc(-c2ccc(COC3CN(C#N)C3)c(C(F)(F)F)c2)c1
- IC50 [1]: 0.85 nM
- Ratio [2]: 1.4 ×10⁶ /M/s

SMILES: N#CN1CC(OCc2ccc(-c3ccc(C(F)(F)F)cc3)cc2)C1
- IC50 [1]: 1.6 nM
- Ratio [2]: 2.74 ×10⁶ /M/s
- half-life at 1 µM ([3]; liver microsomes): 6.8 min
- half-life at 1 µM ([4]; liver microsomes): 8.9 min

SMILES: COc1cccc(-c2ccc(COC3CN(C#N)C3)c(OC)c2)c1
- IC50 [1]: 2.8 nM
